# Source: PubChem BioAssay
# GRK2 inh: inhibitors of human GRK2 displacing RNA aptamer | bead flow cytometry, FAM-aptamer displacement from GRK2 | inhibition of aptamer binding, % at 10 µM | actives 0.59% (n = 330,000) | AID 488847;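 active means inhibition of aptamer binding above 40%, roughly 3 SD of noise, on plates passing a quality check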;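 further: median bead fluorescence of bound FAM aptamer so fluorescent compounds give negative values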
# Rce1 inh: inhibitors of yeast Ras-converting enzyme | Q03530 | yeast membranes, quenched prenylated peptide cleavage fluorescence | calls only | actives 0.27% (n = 290,000);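 active means fall in fluorescence gain of 50% or more versus controls, with final raw signal at or below 3038400; inconclusive means same 50% fall but final raw signal above 3038400; inactive means fall in fluorescence gain under 50%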
# Target sequence (Q03530 whole entry, looked up): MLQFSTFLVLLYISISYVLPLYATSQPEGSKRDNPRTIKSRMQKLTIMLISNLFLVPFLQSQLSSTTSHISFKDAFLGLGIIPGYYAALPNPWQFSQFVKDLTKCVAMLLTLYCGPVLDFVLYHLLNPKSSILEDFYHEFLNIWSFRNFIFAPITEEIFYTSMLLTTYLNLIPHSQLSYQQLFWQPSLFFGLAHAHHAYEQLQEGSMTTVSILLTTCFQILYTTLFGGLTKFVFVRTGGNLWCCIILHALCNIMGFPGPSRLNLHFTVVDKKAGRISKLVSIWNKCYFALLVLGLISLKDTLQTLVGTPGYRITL
# Myeloid diff MLP: myeloid differentiation induction; ER-HoxA9 myeloid progenitors, lysozyme-GFP differentiation, flow cytometry; calls only at 10 µM; actives 1% (n = 360,000); AID 624256;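 active means normalized GFP-positive differentiation at or above the plate's own cutoff, the solvent-only control mean plus 3 SD; inconclusive means no clear call, values can overlap the other calls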;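 further: cells exposed to compound for four days before flow analysis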
# SKN-1 block: blocks SKN-1 activity in C. elegans | C. elegans VP596 Pgst-4::GFP/RFP ratio, acrylamide-induced, 24 h | inhibition, % at 21.8 µM | actives 0.49% (n = 360,000);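 active means interference check ratio from 0.5 to 1.5 plus GFP to RFP signal ratio inhibition reaching or exceeding a fixed threshold, cut at about 30% in these data, passing the limit was not always enough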
# T cell modulator: T cell immune modulators affecting CD8 T cell-vesicle binding; 2C CD8+ T cell-vesicle binding, flow cytometry; active compounds read low; response (vesicle binding), % at 7 µM; actives 0.068% (n = 330,000); AID 2052;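 active means response, share of CD8 T cells binding vesicles, and their 90th percentile fluorescence all below set limits, cut at about 80% in these data, passing the limit was not always enough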;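 further: values below 100% mean blocked vesicle binding to the CD8+ T cells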
#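 Material: murine 2C transgenic CD8+ T lymphocytes / Also added: QL9-peptide-loaded Drosophila micro-vesicles bearing Ld, ICAM-1 and B7-1 / Schedule: binding step 1.5 h, 37 °C, antibody labelling 20 min, ice / Signal: flow cytometry, PE anti-B7-1 (FL2) versus Alexa647 anti-CD8 (FL8), PFA-fixed / Evaluation: percent CD8+ FL2 mean versus row control / Benchmarks: naked versus QL9-loaded vesicles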
# Rin1-Abl PPI inh: blocks binding of human Rin1 to Abl. TR-FRET Rin1/Abl binding, biochemical. actives 0.4% (n = 360,000). inhibition, % at 7.35 µM; in the data active means inhibition above about 5%, passing the limit was not always enough
# GRK2 inh confirm: human GRK2 inhibition confirmation, cherry pick 1; shares compounds with GRK2 inh; bead-bound GRK2, FAM-aptamer displacement, flow cytometry; aptamer displacement, % at 10 µM; actives 4% (n = 2,000); AID 504451;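 active means aptamer displacement above 40%, near three times the noise of non-fluorescent compounds, on plates passing quality checks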;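 further: negative values mostly reflect intrinsic compound fluorescence rather than true enhancement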
# Aptamer quench 1: quenches fluorescent RNA aptamer, GRK2 hit artifact; shares compounds with GRK2 inh; AID 504521; Fluorescent RNA aptamer beads, quenching, flow cytometry; active compounds read high; fluorescence change (kMESF span), kMESF (test concentration not listed); 110 tested, under 10 active;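 active means compounds whose bead fluorescence drops by more than 37 kMESF across the dose range, marking them as dye quenchers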
# Aptamer quench SP: quenches fluorescent RNA aptamer, GRK2 hit artifact; shares compounds with GRK2 inh; Carboxyfluorescein RNA aptamer on beads, flow cytometry quenching; active compounds read low; fluorescence response (% of DMSO), % at 10 µM; 2,000 tested, under 10 active; AID 504580;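 active means compounds that quench the bead-bound fluorescent RNA probe, cutting fluorescence to under half of the solvent control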;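 further: counterscreen run without GRK2 so only probe quenching by compound is measured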
# GRK2 confirm 2: confirmation of human GRK2 inhibitors binding RNA aptamer site; shares compounds with GRK2 inh; bead-bound GRK2, FAM-aptamer displacement, flow cytometry; inhibition of aptamer binding, % at 10 µM; 360 tested, under 10 active; AID 504782;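 active means inhibition of aptamer binding above 40%, about triple the noise seen with nonglowing compounds, on plates passing quality control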;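 further: negative values mostly come from compounds that fluoresce themselves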
# Aptamer quench3: quenches fluorescent RNA aptamer, GRK2 hit artifact; 25 tested, under 10 active; AID 504819; Streptavidin beads, FAM-RNA aptamer fluorescence quenching, flow cytometry; change in fluorescence (kMESF span), kMESF (concentration not given with the values); shares compounds with GRK2 inh;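 active means compounds quenching the bead-bound labeled aptamer, with fluorescence dropping by more than 37 kMESF over the dose range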
# FAM quench SP: aptamer fluorescence quenching in GRK2 counter-screen; fluorescence response vs DMSO, % at 10 µM; shares compounds with GRK2 inh; 360 tested, under 10 active; AID 588494; carboxyfluorescein RNA aptamer beads, flow cytometry quenching; active compounds read low;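 active means response vs DMSO under 50%, meaning signal dropped by over half, treated as fluorescence quencher; inconclusive means no clear call, values can overlap the other calls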;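 further: labelled aptamer on streptavidin beads without GRK2 as a quench counter-screen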
# Numbers stand for hits; - = inactive; ? = inconclusive; . = not tested or not shown. Only some compounds are listed: those with a hit (about 2.6% of all), similar ones and a draw of the others.
SMILES,GRK2 inh,Rce1 inh,Myeloid diff MLP,SKN-1 block,T cell modulator,Rin1-Abl PPI inh,GRK2 inh confirm,Aptamer quench SP,others
CCCCN1C=C(C(C)=O)C(=O)CC1,.,.,-,-,.,-,.,.,
COc1ccc(C)cc1S(=O)(=O)NCc1ccccn1,.,.,-,-,.,-,.,.,
CN(C)S(=O)(=O)c1ccc(N2CCCC2)c(C(=O)Nc2nc3c(ccc4ccccc43)s2)c1,-,-,-,-,-,-,.,.,GRK2 confirm 2=-;FAM quench SP=-
Cn1cc(C(N)=O)c2ccccc21,-,-,-,-,-,-,.,.,
CNC(=O)c1c(NC(=O)CCS(=O)(=O)c2ccccc2)sc2c1CCN(C(=O)OC)C2,-,-,-,-,-,-,.,.,GRK2 confirm 2=-;FAM quench SP=-
Cn1cc(CCC(=O)N2CCCC(CCC(=O)NCc3ccccc3F)C2)cn1 (centres undefined),-,-,-,-,-,-,.,.,
O=C(OCCOc1ccccc1)c1n[nH]c2ccccc12,78,.,-,-,-,-,-,-,
CCC(=O)c1ccc(OCC(O)CN2CCc3ccccc3C2)cc1 (centres undefined),54,.,-,-,-,-,-,-,
Cc1ccc(N(CC(=O)Nc2c(C)cccc2C)S(C)(=O)=O)cc1,-,-,-,-,-,-,.,.,
Cc1cnc(NS(=O)(=O)c2ccc(N)cc2)nc1-c1ccccc1O,.,.,-,-,.,-,.,.,
COCCNCCCOc1ccc(C(C)(C)c2ccccc2)cc1,100,-,-,-,-,-,.,.,GRK2 confirm 2=-;FAM quench SP=-
COc1ccc(-c2csc3nc(-c4ccc(C)cc4)oc(=O)c23)cc1OC,79.0,-,-,-,-,-,.,.,GRK2 confirm 2=65.3;Aptamer quench3=-;FAM quench SP=-
COc1ccc(NC(=O)CSc2nc3ccccc3c3nc4ccccc4n23)cc1,-,.,?,-,-,-,-,-,
CCOc1ccccc1OCCCC(=O)OCC(=O)Nc1cccc(Cl)c1,81.0,-,-,-,-,-,-,-,
CN(C(=O)c1ccc(NC(=O)Cc2ccc(NC(=O)C3CCN(C(=O)C4CCC4)CC3)cc2)cc1)C1CCCC1,.,.,-,-,.,-,.,.,
COc1cc(OC)cc(N(C(=O)CNC(=O)c2cccs2)C(C(=O)NCC2CCCO2)c2ccc(OC)c(OC)c2)c1 (centres undefined),-,-,-,-,-,-,.,.,
Cc1nn(CC(=O)N(C)Cc2ccc(F)cc2)c(C)c1[N+](=O)[O-],100.0,-,-,-,-,-,.,.,GRK2 confirm 2=-;FAM quench SP=-
CC1(C)NC(=O)N(CC(=O)Nc2ccc(-n3cnnn3)cc2)C1=O,-,.,-,-,-,-,-,-,
CCCn1c(C)cc(C(=O)COC(=O)c2ccc[nH]c2=O)c1C,-,-,-,-,-,-,.,.,
Cc1ccc(-n2nnc(-c3nccs3)n2)cc1,-,-,-,-,-,-,.,.,
O=C(CCC1CCCN(C(=O)CCN2CCCCC2=O)C1)NCc1ccccc1F (centres undefined),-,-,-,-,-,-,-,-,
O=C(COC(=O)c1ccccn1)c1ccc([N+](=O)[O-])cc1,-,-,-,-,-,-,.,.,
COc1ccc(C2=C(C)C(N3CCN(C(=O)c4ccco4)CC3)=NS2(=O)=O)cc1,-,-,-,-,-,-,.,.,
Cc1cc(Br)c(NC(=O)CSc2n[nH]c(N)n2)c(Br)c1,-,.,-,-,-,-,.,.,
Cc1cccc(NC(=O)CCc2ccccc2)c1C,85.0,-,-,-,-,-,-,-,
SMILES,GRK2 inh,Rce1 inh,Myeloid diff MLP,SKN-1 block,T cell modulator,Rin1-Abl PPI inh,GRK2 inh confirm,Aptamer quench SP,others
CCOC(=O)C1CCN(C(=O)C(=O)c2cn(CC(=O)N3CCCCCC3)c3ccccc23)CC1,42,-,?,-,-,-,.,.,GRK2 confirm 2=-;FAM quench SP=-
O=C(Nc1cccnc1)c1ccc(NS(=O)(=O)c2cc([N+](=O)[O-])ccc2Cl)cc1,-,.,-,-,-,-,.,.,
O=C1/C(=C/c2cccs2)SC(=S)N1NS(=O)(=O)c1ccccc1,-,-,-,-,-,-,.,.,
CC(=O)NC(Cc1cccc(F)c1)C(=O)NC1CCN(C(=O)Nc2ccc(C)cc2)CC1 (centres undefined),-,-,-,-,-,-,.,.,
O=C(NNS(=O)(=O)c1ccccc1[N+](=O)[O-])c1cc2ccccc2cc1O,-,-,-,-,-,-,.,.,
CC(C)NCC(O)COCCOc1ccc(C(C)(C)C)cc1 (centres undefined),-,-,-,-,-,-,.,.,
O=Cc1cccc(OC(=O)/C=C/c2ccco2)c1,62,-,-,-,-,-,-,-,
O=C(NC1CCCCC1)C(c1ccnc2ccccc12)n1c(=O)c(-c2ccccc2)nc2ccccc21 (centres undefined),.,.,-,-,.,.,.,.,
COc1ccc(OC(=O)c2cnn(-c3ccccc3)c2C)cc1,44.0,-,-,-,-,-,-,-,
Cc1nnc(NC(=O)CCS(=O)(=O)c2ccccc2)s1,-,-,-,-,-,-,-,-,
COc1ccc(C2CC(C(F)(F)F)n3nc(C(=O)Nc4c(C)n(C)n(-c5ccccc5)c4=O)c(Cl)c3N2)cc1 (centres undefined),-,-,.,.,-,.,-,-,
O=C(C[n+]1cc(Br)cc2ccccc21)c1ccccc1,45,-,-,-,-,-,-,-,
CC(=O)NC(c1cccc([N+](=O)[O-])c1)c1ccc2cccnc2c1O (centres undefined),-,-,.,-,-,-,.,.,
COc1ccc2nc(NC(=O)C3CCCN(S(=O)(=O)c4cccc5nonc45)C3)sc2c1 (centres undefined),87.0,-,-,-,-,-,-,-,
N#C/C(=C\c1ccc(O)c(O)c1)C(=O)c1ccc(O)c(O)c1,54,.,-,-,-,-,-,-,
CCCCNC(=O)C1c2ccccc2OCC(=O)N1Cc1cccnc1 (centres undefined),.,.,-,-,.,.,.,.,
